Assay outcomes (PubChem)
Compounds with a hit are over-represented: about 2.3% of the library has one in this group of screens.
LGR2 antag: Drosophila LGR2 receptor signaling inhibition. inhibition, % at 9.99 µM. AID 720647. HEK293 LGR2, CRE-luciferase, bursicon-stimulated, 4 h. hit rate 0.35% among 380,000;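 active means drop in luminescence signal, shown as inhibition above about 50% in the replicate tests, limit read from the data, passing the limit was not always enough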;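 further: agonist challenge used bursicon conditioned medium at about half maximal strength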
TROY signal inh: blocks TROY-dependent signaling in reporter cells; AID 1347056; Q293 LMP1-TROYcd NF-kB luciferase reporter, 4 h; hit rate 0.98% among 360,000; inhibition, % at 10 µM;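 active means compounds whose plate-normalised and pattern-corrected inhibition of the luciferase reporter signal at the single screening dose is 50% or more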
EWS-Fli block: inhibitors of EWS/Fli oncoprotein transcriptional activity; A673 NR0B1-luciferase reporter, viability-normalised; inhibition, % at 12.6 µM; hit rate 0.67% among 350,000;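 active means mean inhibition of at least 50% after viability correction, with every replicate also passing that limit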;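 further: firefly luciferase signal divided by Alamar Blue viability fluorescence both relative to DMSO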
FN deposition inh: fibronectin deposition inhibition. inhibition, % at 12.6 µM. AH1F fibroblasts, Alexa488-fibronectin deposition fluorescence, overnight. hit rate 0.086% among 350,000;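 active means mean inhibition across replicates of 30% or more, regardless of how many single replicates reach that level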;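 further: positive control wells lacked labelled fibronectin entirely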
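Material – AH1F fibroblast monolayer, labelled fibronectin deposition · Reagent – labelled fibronectin 24 nM · Timing – 1 h adhesion, overnight exposure · Measured by – fluorescence at 485 nm excitation, 525 nm emission · Read-out – inhibition of fibronectin deposition signal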
Xi reactivation: X-chromosome reactivation activator | activation, % at 7.58 µM | XiGFP mouse fibroblasts, % GFP-positive cells imaging, 3 d; cells co-treated with 5-aza-dC sensitizer; scaled so ellipticine positive control = 100% | hit rate 0.055% among 360,000 | AID 743238;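 active means mean normalized replicate activation at least 10% and every replicate at or above 10%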;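 further: 0% = median of on-plate neutral control wells and 100% = ellipticine 6 µM median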
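Material: XiGFP fibroblasts, SV40-immortalized. Buffer or medium: DMEM plus 5-aza-dC sensitizer. Compound: single concentration per compound, delivered by pin transfer. Times: 3 days compound exposure. Controls: ellipticine 6 µM.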
TWEAK-Fn14 inh: inhibitors of TWEAK-Fn14 interaction signaling; TWEAK-stimulated Fn14 reporter cells, luciferase luminescence, 8 h; inhibition, % at 10 µM; hit rate 2% among 360,000; AID 1159606; in the data active means inhibition above about 50%
Starred values were filed as active, the others as inactive.

What do the screens show for `COc1ccc(S(=O)(=O)Nc2ccc3c(c2)C(=O)N([C@@H](C)CO)C[C@H](C)[C@@H](CN(C)Cc2ccc4c(c2)OCO4)O3)cc1`?
LGR2 antag: 15; EWS-Fli block: -2; FN deposition inh: 6; Xi reactivation: 0

Results for CCOc1ccc2nc(Cl)c(C3CC(c4ccco4)=NN3S(C)(=O)=O)cc2c1 (stereo unspecified) ?
LGR2 antag: 11; TROY signal inh: 57*; EWS-Fli block: -7; FN deposition inh: 2; Xi reactivation: 0; TWEAK-Fn14 inh: -16

What do the screens show for `N#CC(C#N)=NNc1ccc(S(=O)(=O)N2CCCCC2)cc1`?
TROY signal inh: 59*; EWS-Fli block: 14; FN deposition inh: 6; Xi reactivation: 0; TWEAK-Fn14 inh: 48

How did CCC(C)(C)C1CCC(=NNC(=S)Nc2ccccc2)CC1 (stereo unspecified) do in these assays?
LGR2 antag: -11; TROY signal inh: 0; EWS-Fli block: -3; FN deposition inh: -2; Xi reactivation: 0; TWEAK-Fn14 inh: -5

Results for COC(=O)c1ccc(CSc2ncnc3c2nnn3-c2ccc(F)cc2)o1 ?
TROY signal inh: 55*; TWEAK-Fn14 inh: -22

What do the screens show for `O=C(C[C@H]1C[C@H]2c3cc(NC(=O)c4cccnc4)ccc3O[C@H]2[C@H](CO)O1)NCC1CC1`?
LGR2 antag: -1; EWS-Fli block: 0; FN deposition inh: -1; Xi reactivation: 0

Results for CCOC(=O)c1nnn(-c2nc(N3CCCC3)nc(N3CCCC3)n2)c1-c1ccccc1 ?
TROY signal inh: 4; TWEAK-Fn14 inh: 38

How did O=C1C(=O)N(CCN2CCOCC2)C(c2ccccn2)/C1=C(/O)c1ccc(F)cc1 (stereo unspecified) do in these assays?
TROY signal inh: 3; FN deposition inh: 0; TWEAK-Fn14 inh: -2

How did O=C(CNC(=O)c1ccccc1)c1ccccc1 do in these assays?
LGR2 antag: 16; TROY signal inh: -24; EWS-Fli block: -35; FN deposition inh: -3; Xi reactivation: 0; TWEAK-Fn14 inh: 50*

How did O=C(Nc1nc(-c2ccccc2)cs1)c1ccc(N2CCOCC2)c([N+](=O)[O-])c1 do in these assays?
TROY signal inh: 83*; TWEAK-Fn14 inh: 106*

Results for COc1cc(-n2c(N)c(C(=O)NCc3ccco3)c3nc4ccccc4nc32)cc(OC)c1OC ?
LGR2 antag: -4; TROY signal inh: -17; EWS-Fli block: 3; FN deposition inh: -8; Xi reactivation: 0; TWEAK-Fn14 inh: -3

Results for N/C(=N\OC(=O)c1ccc(Cl)cc1Cl)c1ccccc1 ?
TROY signal inh: 63*; FN deposition inh: -2; TWEAK-Fn14 inh: 91*

Results for O=C(NCCc1ccccc1)c1ccc([N+](=O)[O-])cc1 ?
TROY signal inh: 11; FN deposition inh: -5; TWEAK-Fn14 inh: 58*

Results for O=C(NCCS(=O)(=O)N1CCN(c2ccc(F)cc2)CC1)c1ccc(Br)o1 ?
LGR2 antag: 12; TROY signal inh: -3; FN deposition inh: 34*; Xi reactivation: 0; TWEAK-Fn14 inh: -19

Results for O=C(O)CN1C(=O)/C(=C\c2ccccc2OCc2ccccc2)SC1=S ?
LGR2 antag: -15; TROY signal inh: 3; EWS-Fli block: -13; FN deposition inh: 3; Xi reactivation: 0; TWEAK-Fn14 inh: -5

What do the screens show for `c1ccc(-c2cc(-c3nnc4n3N=C(c3ccc5ccccc5c3)CS4)[nH]n2)cc1`?
LGR2 antag: 0; TROY signal inh: 6; TWEAK-Fn14 inh: 68*

Results for N#C/C(=C\c1ccc(C#N)cc1)C(=O)c1ccccc1 ?
LGR2 antag: -5; TROY signal inh: -10; EWS-Fli block: -2; FN deposition inh: 1; Xi reactivation: 0; TWEAK-Fn14 inh: 6

What do the screens show for `O=C(NCC1CC1)[C@@H]1[C@@H](CO)[C@@H]2Cn3c(ccc(-c4cccnc4)c3=O)[C@H]1N2C(=O)C1CC1`?
LGR2 antag: -1; EWS-Fli block: -2; Xi reactivation: 0

How did O=C(/C=C/c1ccc(O)cc1)c1ccc(NC2=C(N3CCCCC3)C(=O)c3ccccc3C2=O)cc1 do in these assays?
LGR2 antag: -36; TROY signal inh: 5; EWS-Fli block: -17; TWEAK-Fn14 inh: 53*

Results for CN1CCN(C(=O)c2ccccc2N(Cc2ccccc2)S(C)(=O)=O)CC1 ?
TROY signal inh: 7; TWEAK-Fn14 inh: 72*

How did C=CCn1c2ccccc2c2nnc(SCCN3CCCCC3)nc21 do in these assays?
LGR2 antag: -5; TROY signal inh: -13; EWS-Fli block: 16; FN deposition inh: 8; Xi reactivation: 0; TWEAK-Fn14 inh: -15

How did COc1ccc(-c2cn3c(C)c(C(=O)N4CCCc5ccccc54)sc3n2)cc1 do in these assays?
LGR2 antag: 16; TROY signal inh: 26; EWS-Fli block: -30; FN deposition inh: -10; Xi reactivation: 0; TWEAK-Fn14 inh: 39

How did C[C@@H]1CN([C@H](C)CO)C(=O)c2cccc(NS(=O)(=O)c3ccc(Cl)cc3)c2O[C@H]1CN(C)Cc1ccc(C(=O)Nc2ccccc2N)cc1 do in these assays?
LGR2 antag: -13; EWS-Fli block: 35; FN deposition inh: -11; Xi reactivation: -1

Results for CCC(C)NC(=O)Nc1ccc(Br)cc1 (stereo unspecified) ?
LGR2 antag: -4; TROY signal inh: -27; EWS-Fli block: -44; Xi reactivation: 0; TWEAK-Fn14 inh: -7

What do the screens show for `COc1ccc(-c2ccc(C(=O)Nc3cccc(C(C)=O)c3)c3occc23)c(C)c1`?
LGR2 antag: -25; TROY signal inh: 17; EWS-Fli block: -24; FN deposition inh: 0; Xi reactivation: 0; TWEAK-Fn14 inh: 48

What do the screens show for `Cc1ccccc1Oc1cc(NC(=O)CCCn2nc(C)c([N+](=O)[O-])c2C)cc([N+](=O)[O-])c1`?
LGR2 antag: -4; TROY signal inh: 43; FN deposition inh: -1; Xi reactivation: 0; TWEAK-Fn14 inh: 63*

What do the screens show for `CN1OC[C@@H]2CN(C(=O)C(C)(C)C)[C@H](c3cccc(N4CCOCC4)c3)C[C@@H]21`?
LGR2 antag: 1; TROY signal inh: -34; EWS-Fli block: -6; FN deposition inh: -3; TWEAK-Fn14 inh: -3

What do the screens show for `CCc1cc(C(=O)N2CCN(c3ncc(C(F)(F)F)cc3Cl)CC2)sc1C`?
LGR2 antag: 12; TROY signal inh: 35; EWS-Fli block: 10; FN deposition inh: -1; Xi reactivation: 0; TWEAK-Fn14 inh: 56*
